Calls of active or inactive are those of the source. No cut-off for these calls is given here.
What was measured:
[1] = tested on: HUVEC; assay: Down regulation of VEGFA-stimulated VEGF-A expression in HUVEC at 5 to 20 uM after 24 hrs by Western blot analysis in presence of p38 inhibitor SB203580; type: functional, cell-based; settings: Homo sapiens
[2] = tested on: HUVEC; assay: Down regulation of VEGFA-stimulated COX2 expression in HUVEC at 5 to 20 uM after 24 hrs by Western blot analysis in presence of p38 inhibitor SB203580; type: functional, cell-based; settings: Homo sapiens
[3] = molecular target: T1, MAP kinase p38 (Homo sapiens) (UniProt O15264+Q15759+Q16539+P53778); assay: Increase of VEGFA-stimulated p38 phosphorylation in HUVEC by Western blot analysis in presence of p38 inhibitor SB203580; type: protein assay
Procedure, shortened: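 VEGF-A-HUVECs were pretreated 30 min with SB203580 before the compound was added. Lysates with phosphatase inhibitors (10 μg/lane) were separated by 10% SDS-PAGE and immunoblotted (1:1000) for phospho-p38 and total p38, detected by HRP-ECL.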

[4] = molecular target: T1, MAP kinase p38 (Homo sapiens); assay: Increase of VEGFA-stimulated p38 phosphorylation in HUVEC by Western blot analysis; type: protein assay
Procedure, shortened: (§1)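 VEGF-A-HUVECs exposed to 1, 5 or 10 μM were lysed with protease and phosphatase inhibitors (1 mM NaF, 1 mM Na3VO4). Lysates (10 μg/lane) were run on 10% SDS-PAGE and immunoblotted (1:1000) for phospho- and total ERK1/2, JNK and p38, detected by HRP-ECL.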

[5] = molecular target: c-Jun N-terminal kinase, JNK (Homo sapiens) (UniProt P45983+P53779+P45984); assay: Inhibition of VEGFA-stimulated JNK phosphorylation in HUVEC by Western blot analysis; type: cell-based; procedure, shortened: as §1
[6] = molecular target: Mitogen-activated protein kinase; ERK1/ERK2 (Homo sapiens) (UniProt P27361+P28482); assay: Inhibition of VEGFA-stimulated ERK1/2 phosphorylation in HUVEC by Western blot analysis; type: protein assay; procedure, shortened: as §1
[7] = tested on: HUVEC; assay: Inhibition of VEGFA-stimulated VEGF production in HUVEC at 5 to 20 uM after 24 hrs by enzyme immunoassay; type: functional, cell-based; settings: Homo sapiens
[8] = tested on: HUVEC; assay: Inhibition of VEGFA-stimulated PGE2 production in HUVEC at 5 to 20 uM after 24 hrs by ELISA; type: functional, cell-based; settings: Homo sapiens
[9] = tested on: HUVEC; assay: Down regulation of COX2 expression in HUVEC at 5 to 20 uM after 24 hrs by Western blot analysis; type: functional, cell-based; settings: Homo sapiens
[10] = tested on: HUVEC; assay: Down regulation of VEGF-A expression in HUVEC at 5 to 20 uM after 24 hrs by Western blot analysis; type: functional, cell-based; settings: Homo sapiens
[11] = tested on: HUVEC; assay: Down regulation of VEGFR2 expression in HUVEC at 5 to 20 uM after 24 hrs by Western blot analysis; type: functional, cell-based; settings: Homo sapiens
[12] = tested on: HUVEC; assay: Down regulation of COX2 expression in VEGFA-stimulated HUVEC at 5 to 20 uM after 24 hrs by Western blot analysis; type: functional, cell-based; settings: Homo sapiens
[13] = tested on: HUVEC; assay: Down regulation of VEGF-A expression in VEGFA-stimulated HUVEC at 5 to 20 uM after 24 hrs by Western blot analysis; type: functional, cell-based; settings: Homo sapiens
[14] = tested on: HUVEC; assay: Down regulation of VEGFR2 expression in VEGFA-stimulated HUVEC at 5 to 20 uM after 24 hrs by Western blot analysis; type: functional, cell-based; settings: Homo sapiens
[15] = tested on: HUVEC; assay: Antiangiogenic activity against VEGFA-stimulated capillary differentiation in HUVEC after 18 hrs by matrigel assay; type: functional, cell-based; settings: Homo sapiens
Procedure, shortened: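 VEGF-A-HUVECs (HUVECs stably transfected with pcDNA3.1 carrying mouse VEGF-A164, G418-selected) were plated at 1 × 10^5 cells on polymerised growth factor-reduced Matrigel (5 mg/mL) with 5, 10 or 20 μM. They were incubated 18 h at 37 °C, 5% CO2, then washed, fixed and photographed (100×). Tube area per random field was quantified by image analysis. Three experiments in triplicate; IC50 read from the dose curve.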

[16] = tested on: HUVEC; assay: Antiangiogenic activity against VEGFA-stimulated cell proliferation in HUVEC after 48 hrs by BrdU incorporation assay; type: functional, cell-based; settings: Homo sapiens
[17] = Cytotoxicity against HUVEC assessed as cell viability at 40 uM after 48 hrs by MTT assay relative to control; type: cell-based; settings: human, HUVEC cells; read-out: Activity
Procedure, shortened: (§2)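 Native (non-transfected) HUVECs were seeded at 1 × 10^4 cells/well on 0.1% gelatin in complete M199 for 24 h. They were then exposed to 1, 5, 10, 20 or 40 μM in serum-free M199 for 48 h at 37 °C. MTT was added for 3 h and formazan dissolved in 2-propanol. After centrifugation, supernatant absorbance was read at 570 nm and expressed as % of control. Three independent experiments in triplicate.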

[18] = Cytotoxicity against HUVEC assessed as cell viability at 20 uM after 48 hrs by MTT assay relative to control; type: cell-based; settings: human, HUVEC cells; read-out: Activity; procedure, shortened: as §2
[19] = Cytotoxicity against HUVEC assessed as cell viability at 10 uM after 48 hrs by MTT assay relative to control; type: cell-based; settings: human, HUVEC cells; read-out: Activity; procedure, shortened: as §2
[20] = Cytotoxicity against HUVEC assessed as cell viability at 5 uM after 48 hrs by MTT assay relative to control; type: cell-based; settings: human, HUVEC cells; read-out: Activity; procedure, shortened: as §2
[21] = Cytotoxicity against HUVEC assessed as cell viability at 1 uM after 48 hrs by MTT assay relative to control; type: cell-based; settings: human, HUVEC cells; read-out: Activity; procedure, shortened: as §2
[22] = tested on: Mus musculus; assay: Toxicity in VEGFA-stimulated mouse highly metastatic LLC cells xenografted C57BL/6 mouse assessed as mortality at 0.5 to 5 mg/kg, sc qd for 7 days; type: organism-based; set-up: dose 0.5-5 mg/kg, route subcutaneous; settings: in vivo, 168 h
[23] = tested on: Mus musculus; assay: Toxicity in VEGFA-stimulated mouse highly metastatic LLC cells xenografted C57BL/6 mouse assessed as lethargy at 0.5 to 5 mg/kg, sc qd for 7 days; type: organism-based; set-up: dose 0.5-5 mg/kg, route subcutaneous; settings: in vivo, 168 h
[24] = tested on: Mus musculus; assay: Toxicity in VEGFA-stimulated mouse highly metastatic LLC cells xenografted C57BL/6 mouse assessed as hair loss at 0.5 to 5 mg/kg, sc qd for 7 days; type: organism-based; set-up: dose 0.5-5 mg/kg, route subcutaneous; settings: in vivo, 168 h
[25] = tested on: Lewis lung carcinoma cell line; assay: Antiangiogenic activity against VEGFA-stimulated mouse highly metastatic LLC cells xenografted in C57BL/6 mouse assessed as reduction of vessel formation at 5 mg/kg, sc qd for 7 days relative to control; type: functional; set-up: scale not given: the % may be the effect or the level left; settings: route subcutaneous
Procedure, shortened: (§3)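 VEGF-A-hm LLC cells (5 × 10^5 in 50 μL) were inoculated intradermally into the back skin of mice. Compound was given sc at 0.5 or 5 mg/kg/day for 7 days, starting day 3 after inoculation. Mice were killed on day 10 and the inoculated skin separated from underlying tissue. Only vessels directly supplying the tumour were counted under a dissecting microscope; reduction is versus untreated control.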

[26] = tested on: Lewis lung carcinoma cell line; assay: Antiangiogenic activity against VEGFA-stimulated mouse highly metastatic LLC cells xenografted in C57BL/6 mouse assessed as reduction of vessel formation at 0.5 mg/kg, sc qd for 7 days relative to control; type: functional; set-up: scale not given: the % may be the effect or the level left; settings: route subcutaneous; procedure, shortened: as §3
[27] = tested on: Mus musculus; assay: Toxicity in VEGFA-stimulated mouse highly metastatic LLC cells xenografted C57BL/6 mouse assessed as mortality at 0.5 to 5 mg/kg, sc qd for 18 days; type: organism-based; set-up: dose 0.5-5 mg/kg, route subcutaneous; settings: in vivo, 432 h
Procedure, shortened: (§4)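 C57BL/6 mice bearing sc right-flank VEGF-A-hm LLC tumours (1 × 10^6 cells) were dosed sc at 0.5 or 5 mg/kg from day 12 after inoculation, over the 18-day growth study. Animals were monitored for body weight loss, lethargy, hair loss and mortality.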

[28] = tested on: Mus musculus; assay: Toxicity in VEGFA-stimulated mouse highly metastatic LLC cells xenografted C57BL/6 mouse assessed as hair loss at 0.5 to 5 mg/kg, sc qd for 18 days; type: organism-based; set-up: dose 0.5-5 mg/kg, route subcutaneous; settings: in vivo, 432 h; procedure, shortened: as §4
[29] = tested on: Mus musculus; assay: Toxicity in VEGFA-stimulated mouse highly metastatic LLC cells xenografted C57BL/6 mouse assessed as lethargy at 0.5 to 5 mg/kg, sc qd for 18 days; type: organism-based; set-up: dose 0.5-5 mg/kg, route subcutaneous; settings: in vivo, 432 h; procedure, shortened: as §4
[30] = tested on: Mus musculus; assay: Toxicity in VEGFA-stimulated mouse highly metastatic LLC cells xenografted C57BL/6 mouse assessed as reduction of body weight at 0.5 to 5 mg/kg, sc qd for 18 days; type: organism-based; set-up: dose 0.5-5 mg/kg, route subcutaneous; settings: in vivo, 432 h; procedure, shortened: as §4
[31] = tested on: Lewis lung carcinoma cell line; assay: Antitumor activity against VEGFA-stimulated mouse highly metastatic LLC cells xenografted in C57BL/6 mouse assessed as reduction of tumor weight at 5 mg/kg, […] relative to control; type: functional; set-up: scale not given: the % may be the effect or the level left; settings: route subcutaneous
[32] = tested on: Lewis lung carcinoma cell line; assay: Antitumor activity against VEGFA-stimulated mouse highly metastatic LLC cells xenografted in C57BL/6 mouse assessed as tumor growth inhibition at 5 mg/kg, […] relative to control; type: functional; settings: sc, 432 h, route subcutaneous, read-out: TGI
[33] = tested on: Lewis lung carcinoma cell line; assay: Antitumor activity against VEGFA-stimulated mouse highly metastatic LLC cells xenografted in C57BL/6 mouse assessed as reduction of tumor weight at 0.5 mg/kg, […] relative to control; type: functional; set-up: scale not given: the % may be the effect or the level left; settings: route subcutaneous
[34] = tested on: Lewis lung carcinoma cell line; assay: Antitumor activity against VEGFA-stimulated mouse highly metastatic LLC cells xenografted in C57BL/6 mouse assessed as tumor growth inhibition at 0.5 mg/kg, […] relative to control; type: functional; settings: sc, 432 h, route subcutaneous, read-out: TGI

Sequence of Mitogen-activated protein kinase; ERK1/ERK2 (Homo sapiens) (P27361 whole entry, looked up): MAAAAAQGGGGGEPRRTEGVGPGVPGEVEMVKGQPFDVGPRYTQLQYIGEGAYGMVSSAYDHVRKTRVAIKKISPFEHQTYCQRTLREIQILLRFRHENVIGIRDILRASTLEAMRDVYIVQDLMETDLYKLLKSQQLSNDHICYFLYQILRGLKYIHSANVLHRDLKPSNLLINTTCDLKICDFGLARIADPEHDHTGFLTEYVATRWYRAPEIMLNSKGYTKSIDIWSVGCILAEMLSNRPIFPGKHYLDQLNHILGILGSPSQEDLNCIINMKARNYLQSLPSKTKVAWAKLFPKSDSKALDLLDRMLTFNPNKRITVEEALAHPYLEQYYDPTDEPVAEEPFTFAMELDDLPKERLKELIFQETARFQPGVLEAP
Sequence of Mitogen-activated protein kinase; ERK1/ERK2 (Homo sapiens) (P28482 whole entry, looked up): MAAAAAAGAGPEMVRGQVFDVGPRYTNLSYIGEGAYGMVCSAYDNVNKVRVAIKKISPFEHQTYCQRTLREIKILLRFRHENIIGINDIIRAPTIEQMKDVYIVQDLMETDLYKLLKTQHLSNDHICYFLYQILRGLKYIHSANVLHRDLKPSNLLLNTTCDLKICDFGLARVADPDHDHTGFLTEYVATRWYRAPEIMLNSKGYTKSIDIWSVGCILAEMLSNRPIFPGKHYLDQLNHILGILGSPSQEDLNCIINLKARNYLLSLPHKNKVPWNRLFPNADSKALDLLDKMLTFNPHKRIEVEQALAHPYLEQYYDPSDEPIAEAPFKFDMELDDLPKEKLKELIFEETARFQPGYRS

With `CC[C@H](C)[C@H](NC(=O)CN)C(=O)NCC(=O)N[C@@H](C)C(=O)N[C@H](C(=O)N[C@@H](CC(C)C)C(=O)N[C@@H](CCCCN)C(=O)N[C@H](C(=O)N[C@@H](CC(C)C)C(=O)N[C@H](C(=O)N[C@H](C(=O)NCC(=O)N[C@@H](CC(C)C)C(=O)N1CCC[C@H]1C(=O)N[C@@H](C)C(=O)N[C@@H](CC(C)C)C(=O)N[C@H](C(=O)N[C@@H](CO)C(=O)N[C@@H](Cc1c[nH]c2ccccc12)C(=O)N[C@H](C(=O)N[C@@H](CCCCN)C(=O)N[C@@H](CCCNC(=N)N)C(=O)N[C@@H](CCCCN)C(=O)N[C@@H](CCCNC(=N)N)C(=O)N[C@@H](CCC(N)=O)C(=O)N[C@@H](CCC(N)=O)C(N)=O)[C@@H](C)CC)[C@@H](C)CC)[C@@H](C)O)[C@@H](C)O)C(C)C)C(C)C` [MELITTIN] the Activity [1] was “inactive”, the Activity [2] was “inactive” and the Activity [3] was “inactive”. The Activity [4] was “Dose-dependent effect”, the inhibition [5] was “Active” and the inhibition [6] was “Dose-dependent effect”. For the same compound, the inhibition [7] was “Active”, the inhibition [8] was “Active” and the Activity [9] was “inactive”. For the same compound, the Activity [10] was “inactive”, the Activity [11] was “inactive” and the Activity [12] was “Active”. For the same compound, the Activity [13] was “Active”, the Activity [14] was “Active” and the IC50 [15] was 13 µM. The inhibition [15] was “Dose-dependent effect”, the IC50 [16] was 18 µM and the inhibition [16] was “Dose-dependent effect”. For the same compound, the viability at 48 h, 40 µM [17] was 96.5%, the viability at 48 h, 20 µM [18] was 98.5% and the viability at 48 h, 10 µM [19] was 99.4%. The viability at 48 h, 5 µM [20] was 98.9%, the viability at 48 h, 1 µM [21] was 104% and the Activity [22] was “Non-toxic”. The Activity [23] was “Non-toxic”, the Activity [24] was “Non-toxic” and the Activity [25] was 59%. The Activity [26] was 52%, the Activity [27] was “Non-toxic” and the Activity [28] was “Non-toxic”. The Activity [29] was “Non-toxic”, the Activity [30] was “Non-toxic” and the Activity [31] was 91%. For the same compound, the inhibition in vivo at 5 mg/kg [32] was 57%, the Activity [33] was 60% and the inhibition in vivo at 0.5 mg/kg [34] was 25%.
For `CS(=O)(=O)Nc1ccc([N+](=O)[O-])cc1OC1CCCCC1` [NS-398], the inhibition [15] was “Active”, the inhibition [16] was “Active” and the Activity [25] was 22%. For the same compound, the inhibition in vivo at 5 mg/kg [32] was 42%.

From ChEMBL document CHEMBL2177088, “Melittin suppresses VEGF-A-induced tumor growth by blocking VEGFR-2 and the COX-2-mediated MAPK signaling pathway” (J Nat Prod, 2012)
